Assay outcomes deposited in PubChem by Johns Hopkins Ion Channel Center.
An excerpt weighted towards active compounds, which were near 3.7% of everything screened.
KCNK9 block: human KCNK9 channel inhibition; Q9NPC2; HEK293 KCNK9, FluxOR thallium flux fluorescence; stronger effect = lower value; B-score at 10 µM; actives 1.2% (n = 310,000);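 active = ratio B-score over 3 SD below the library mean, with starting fluorescence within 5 SD of its mean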;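 also: negative B-score means less thallium flux so channel inhibition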
Target sequence (Q9NPC2 whole entry, looked up): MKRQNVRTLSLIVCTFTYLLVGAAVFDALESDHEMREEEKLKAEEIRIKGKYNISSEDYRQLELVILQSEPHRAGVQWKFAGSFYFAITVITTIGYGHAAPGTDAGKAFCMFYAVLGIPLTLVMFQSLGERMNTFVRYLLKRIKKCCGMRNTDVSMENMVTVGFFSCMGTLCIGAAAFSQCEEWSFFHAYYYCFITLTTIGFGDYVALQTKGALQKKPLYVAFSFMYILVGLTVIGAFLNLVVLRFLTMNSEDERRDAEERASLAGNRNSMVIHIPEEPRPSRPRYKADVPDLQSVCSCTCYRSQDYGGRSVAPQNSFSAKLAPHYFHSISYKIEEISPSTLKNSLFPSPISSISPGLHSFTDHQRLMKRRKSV
hERG protect: compounds protecting human hERG from proarrhythmic drug block | Q12809 | activation (rescue from dofetilide block), less the hit threshold, % at 10 µM | CHO-hERG, FluxOR thallium flux, dofetilide IC70 present | actives 0.51% (n = 310,000) | AID 1511;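 active = activation above the mean of controls blocked by dofetilide plus 5 SD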;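 also: thallium influx through hERG after potassium depolarization seen as dye fluorescence rise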
KCNQ1 pot: human KCNQ1 channel potentiation or activation; AID 2648; actives 0.35% (n = 310,000); CHO-K1 KCNQ1, thallium flux FluxOR fluorescence; stronger effect = higher value; P51787; B-score at 10 µM;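 active = fluorescence ratio B-score, a plate-corrected score, at least three library SD, with initial intensity B-score within 5 SD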
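Assay system: stable KCNQ1 CHO-K1 line; medium: assay buffer, equal DMSO in all wells; timing: 90 min dye loading and 20 min compound exposure, both at room temperature; technique: kinetic FluxOR thallium fluorescence, 10-s 1-Hz baseline, 110-s post-stimulus read; read-out basis: B score of baseline-normalized fluorescence ratio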
KCNK3 block: human KCNK3 channel inhibition, primary screen. AID 602410. B-score at 10 µM. O14649. CHO-KCNK3 thallium flux, FluxOR fluorescence; stronger effect = lower value. actives 0.84% (n = 340,000);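 active = B-score under library mean minus 4 SD, starting fluorescence ratio at most library mean plus 5 SD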;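 also: more negative B-score means stronger inhibition of thallium flux through KCNK3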
KCNQ1 inh: blocks the human KCNQ1 potassium channel. P51787. B-score at 10 µM. AID 2642. actives 1.3% (n = 310,000). CHO-K1 KCNQ1, FluxOR thallium flux fluorescence; stronger effect = higher value;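 active = compounds whose thallium flux B-score, printed positive for inhibition, exceeds three library SD while starting fluorescence stays within three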;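 also: channel opened by potassium depolarization with thallium stimulus after 20 min compound exposure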
Kir21 block: Kir2.1 (mouse) channel inhibition | P35561 | HEK293-Kir2.1, FluxOR thallium flux fluorescence; stronger effect = lower value | B-score at 10 µM | actives 0.85% (n = 310,000) | AID 1672;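 active = fluorescence ratio B-score at or below minus 3 SD of library scores, with starting-brightness B-score within 2 SD, cut at about -4.2 in these data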;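 also: channel flux triggered by added potassium and thallium sulfate stimulus; B-score of peak minus minimum fluorescence over baseline after thallium stimulus; more negative B-score means stronger Kir2.1 block with less thallium influx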
KCNK3 inh conf: human KCNK3 channel inhibition, confirmation assay; shares compounds with KCNK3 block; actives 99% (n = 2,400); CHO-KCNK3 thallium flux, FluxOR fluorescence; 0% buffer, 100% carvedilol maximal block; ratio percent of control, % at 10 µM; AID 651638;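 active = ratio percent of control, averaged over triplicates, above buffer control mean plus 5 SD, cut at about 64% in these data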;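 also: ratio is the fluorescence rise from min to max over baseline after thallium stimulus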
KCNK3 uninduced: counter-screen for KCNK3 inhibitors: effect in non-induced cells. shares compounds with KCNK3 block. non-induced KCNK3 parental cells, FluxOR thallium flux; stronger effect = lower value. thallium flux ratio (lower = more inhibition) at 10 µM. actives 40% (n = 2,400). AID 651747;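 active = thallium flux ratio, averaged over three wells, more than 5 SD below the buffer control mean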;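 also: host cells are CHO cells without KCNK3 induction; ratio is peak minus trough fluorescence over baseline then normalized to buffer controls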
* = called active by the depositor; i = inactive; / = no result shown.

SMILES	KCNK9 block	hERG protect	KCNQ1 pot	KCNK3 block	KCNQ1 inh	Kir21 block	KCNK3 inh conf	KCNK3 uninduced
O=C(N/N=C/c1cccc(Oc2ccccc2)c1)c1ccccc1Br	i	1.3	i	-12.4*	i	-1.92	90.7*	i
COC(=O)C(C)Sc1nc2ccsc2c(=O)n1Cc1ccccc1 (stereo not drawn)	i	-14.0	i	-9.42*	i	-0.24	93.7*	i
CCN(CCCNC(=O)CNC(=O)c1nn(-c2ccc(OC)cc2)c(=O)c2ccccc12)c1cccc(C)c1	i	-7.3	i	-11.9*	i	-0.22	116.7*	i
Cc1cccc(C)c1OCC(=O)Nc1ccccc1N1CCCCC1	-7.6*	-20.9	i	-9.32*	i	1.12	114.0*	i
COc1ccc(Br)cc1/C=C/C(=O)OCC(=O)NCCc1ccc(S(N)(=O)=O)cc1	/	/	/	i	/	/	/	/
Cc1ccc(S(=O)(=O)Nc2ccc(N(C)S(=O)(=O)c3ccc(C)cc3)cc2)cc1	-7.02*	-9.2	i	i	i	-1.84	85.7*	i
O=C(/C=C/c1ccccc1Cl)N(Cc1ccccc1)C1CCS(=O)(=O)C1 (stereo not drawn)	i	-10.8	i	i	i	0.76	/	/
CCOc1ccccc1OCCCOc1ccc([N+](=O)[O-])cc1Cl	i	2.6	i	-9.79*	i	-0.4	109.7*	i
O=C(c1ccccc1)c1ccc2nc(N3CCN(C(=O)c4ccco4)CC3)c3nncn3c2c1	i	-4.7	i	i	i	0.2	/	/
CCOc1nc(CC(C)C)c2c(c1C#N)CC(C)(C)OC2	i	-13.9	i	-9*	i	-0.21	111.0*	i
COc1ccc(-c2csc3ncnc(N4CCN(c5ccc(OC)cc5)CC4)c23)cc1	i	-15.4	i	-11*	i	-0.53	92.0*	i
O=C(CSc1nc2scc(-c3ccccc3)c2c(=O)[nH]1)N1CCOCC1	i	-13.7	i	i	i	-1.01	/	/
CN(C(=S)Nc1ccc(F)cc1)C(c1ccccc1)c1ccccc1	i	-12.4	i	-10.8*	i	0.77	115.3*	i
COc1nc(-c2ccccc2)ccc1-c1noc(-c2ccccc2)n1	i	-5.3	i	-11.9*	i	-0.01	99.3*	i
Cc1ccc(NC(=O)N(Cc2ccco2)C(C)c2ccco2)cc1C (stereo not drawn)	i	-7.5	i	-9.02*	i	-0.52	110.0*	i
CC(OC(=O)c1cccc(S(=O)(=O)N2CCOCC2)c1)C(=O)NC1CCCCC1C (stereo not drawn)	/	/	/	i	/	/	/	/
CC1CCN(C(=O)C2CCCN(S(=O)(=O)c3ccc4c(c3)CC(C)N4C(=O)C3CC3)C2)CC1 (stereo not drawn)	i	-12.8	i	i	i	-0.88	/	/
CCN(CC)C(=O)C(Oc1ccc(S(=O)(=O)N2CCCC2)cc1[N+](=O)[O-])c1ccccc1 (stereo not drawn)	-7.14*	-3.3	i	-11.3*	i	1.99	98.0*	i
Cn1c2ccccc2c2cc(/C=C(\NC(=O)c3ccccc3)C(=O)O)ccc21	i	-4.4	i	i	i	1.99	/	/
O=C1OC(c2ccccc2)(c2ccccc2)c2ccccc21	/	/	/	-12.5*	/	/	107.0*	i
Cc1ccc(SCCNC(=O)c2ccc(C)c([N+](=O)[O-])c2)cc1	i	-14.8	i	i	i	0.06	/	/
O=C(COc1ccccc1)Nc1ccccc1N1CCCCC1	i	-3.8	i	-10.5*	i	-1.38	127.7*	i
Cc1ccc(S(=O)(=O)O/N=C2\CCCc3ccccc32)cc1	i	-3.0	i	i	i	0.4	/	/
Cc1ccc([N+](=O)[O-])c(OCCCN2CCC(Cc3ccccc3)CC2)c1	i	-19.1	i	-8.85*	7*	-9.93*	118.7*	0.126*
NC(=O)c1ccc(C(=O)N/N=C/c2cccc(Oc3ccccc3)c2)cc1	i	-13.3	i	i	i	-0.51	/	/
SMILES	KCNK9 block	hERG protect	KCNQ1 pot	KCNK3 block	KCNQ1 inh	Kir21 block	KCNK3 inh conf	KCNK3 uninduced
COc1ccc([C@H]2CC(=O)C=C(c3ccc(CNC(=O)OC(C)(C)C)cc3)C2)cc1	/	/	/	i	/	/	/	/
CCC(=O)N1CCN(c2nc(CC)nc3sc4c(c23)CCCC4)CC1	i	1.7	i	i	i	0.12	/	/
CC(=O)N(C)N1c2ccccc2CCc2ccccc21	i	-12.5	i	-8.79*	i	-4.17	108.7*	i
COc1ccc(OCCNC(=O)Nc2cc(F)c(F)cc2Cl)cc1	i	1.3	i	i	i	-1.16	/	/
COc1ccc(Cl)cc1N(C(=O)c1ccco1)C(C(=O)NC1CCCC1)c1ccco1 (stereo not drawn)	i	-3.7	i	i	i	-1.29	/	/
Cc1ccc(C(=O)N2CCCC(C(=O)c3ccc(Cl)cc3C)C2)cn1 (stereo not drawn)	i	-3.7	i	i	i	-2.22	/	/
O=[N+]([O-])c1ccc(F)cc1OCc1cccc(S(=O)(=O)N2CCOCC2)c1	i	-20.5	i	i	i	-1.17	/	/
CC(C)c1nc2cc(C(=O)N3CCNC(=O)C3c3ccc(F)cc3)ccc2o1 (stereo not drawn)	i	-7.0	i	i	i	-0.03	/	/
CCc1ccc(-c2cc(C)no2)cc1S(=O)(=O)N1CCN(c2ccccc2OC)CC1	i	-12.8	i	-9.56*	i	1.12	82.7*	0.151*
CC(OC(=O)CCN=C1NS(=O)(=O)c2ccccc21)C(=O)Nc1ccc(N(C)C)cc1 (stereo not drawn)	i	-0.9	i	i	i	-2.49	/	/
Cc1ccc(N2C(=O)Nc3ccc(Br)cc3C2(O)C(=O)NCCN(C)C)cc1C (stereo not drawn)	i	-5.3	i	i	i	-2.29	/	/
CCCCCOC(=O)c1ccc(OC(=O)c2cncc(Br)c2)cc1	i	-2.7	i	i	i	-0.42	/	/
Cc1cccc(NC(=O)CSCC(=O)Nc2ccccc2N2CCCC2)c1	i	-13.7	i	-9.6*	i	-4.27*	87.3*	i
CC(CNS(=O)(=O)c1ccccc1)(c1ccccc1)N1CCCCC1 (stereo not drawn)	i	-11.3	i	i	i	0	/	/
